Test [1] is described as follows: Inhibition of rabbit liver guanase assessed as inhibition of guanine hydrolysis by Lineweaver-Burk plot method. The arrangement: species or system Oryctolagus cuniculus. Put shortly:
(§1)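 Rabbit liver guanase (ammonium sulfate suspension, diluted to 0.1278 U/mL; 0.0077 units per assay) in 0.05 M Tris-HCl pH 7.4, 25°C, 1.0 mL final volume. Guanine 5–40 µM (5–6 levels) at fixed inhibitor 10, 20 or 30 µM (DMSO or methanol stocks). Initial rate from absorbance decrease at 245 nm, mean of two data sets; Ki from Lineweaver-Burk plots.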

Test [2] in a line: Competitive reversible inhibition of rabbit liver guanase assessed as inhibition of guanine hydrolysis by Lineweaver-Burk plot method. Set-up: species or system Oryctolagus cuniculus. Put shortly: as §1

Regarding `CCOC1CNC(=O)c2ncn(Cc3ccc(OC)cc3)c2N1` (stereo unspecified), in test [1], the Ki was 33.4 µM.
Still for that read-out and setting: as for `COc1ccc(Cn2cnc3c2C(=O)NCC(OC)N3)cc1` (stereo unspecified), the figure is 47.5 µM; as for `O=C1NC(O)CNc2nc[nH]c21` (stereo unspecified) [AZEPINOMYCIN], 2.5 µM; as for `COC1CNC(=O)c2nc[nH]c2N1Cc1ccccc1` (stereo unspecified), 8.8 µM.
In the case of `CCCCOC1CNC(=O)c2ncn(Cc3ccccc3)c2N1` (stereo unspecified), in test [2], the Ki was 54 µM.
For `CCOC1CNC(=O)c2c(ncn2Cc2ccc(OC)cc2)N1Cc1ccccc1` (stereo unspecified), the inhibition constant (Ki) in test [1] stood at 43.8 µM.
The same measure, in the same setting: for `COc1ccc(Cn2cnc3c2C(=O)NCC(OC)N3Cc2ccccc2)cc1` (stereo unspecified) the value was 26.5 µM; for `COC1CNC(=O)c2ncn(Cc3ccc(F)cc3)c2N1` (stereo unspecified), 39.7 µM; for `COc1ccc(Cn2cnc3c2NC(OC)CNC3=O)cc1` (stereo unspecified), 21 µM.
With `CCOC1CNC(=O)c2ncn(Cc3ccccc3)c2N1` (stereo unspecified), the Ki in test [2] came out at 47 µM.
Same read-out and setting: as for `COC1CNC(=O)c2ncn(Cc3ccccc3)c2N1` (stereo unspecified), the figure is 40 µM.

The values are drawn from ChEMBL document CHEMBL2413046, “Analogs of iso-azepinomycin as potential transition-state analog inhibitors of guanase: synthesis, biochemical screening, and structure-activity correlations of various selectively substituted imidazo[4,5-e][1,4]diazepines” (Bioorg Med Chem, 2013).
